Measurements published in paper PMC3219927 (Nature medicine, 2011).
Ends that are not written are not given here.

Key:
[1] = test system: formalin-induced edema; experiment: Formalin-induced paw edema; type: in vivo, rat; details: formalin 2.5%, compared to saline; 1 h after injection
[2] = test system: ddC-induced tactile hypersensitivity; experiment: ddC-induced neuropathic pain, paw withdrawal threshold; type: in vivo, rat; details: single ddC injection
[3] = test system: meningeal blood flow (dura mater); experiment: Laser Doppler flowmetry of meningeal blood flow; type: in vivo, rat
[4] = test system: interaction between CRMP-2 and L1 of CaV2.2; experiment: In vitro binding; details: L1-GST, peptide 10 μM
Procedure, shortened: (§1)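 GST fusions of the CaV2.2 loop 1 (L1) or distal C-terminus (Ct-dis) incubated in vitro with CRMP-2 alongside test peptide or scrambled control peptide, each at 10 μM. CRMP-2 retained on the fusion proteins was detected by immunoblot with a CRMP-2 antibody.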

[5] = test system: N-type Ca^2+ channels; type: cell-based; details: DRGs, Fura-2 imaging
[6] = test system: cytosolic loop 1 (L1) of CaV2.2; experiment: Surface plasmon resonance, immobilized L1; type: binding; details: 1/3/5 μM; dissociation monitored for 4 min
Procedure, shortened: (§2)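 Test peptide or scrambled control peptide injected at 1, 3 and 5 μM over immobilized CaV2.2 L1 or Ct-dis. Binding was recorded as sensorgrams in resonance units, with dissociation followed for 4 min.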

[7] = test system: CaV2.2; experiment: CaV2.2 surface localisation; type: cell-based; details: CAD neuronal cell line, co-expression of CaV2.2 with CBD3 (fused to GFP)
[8] = test system: neurons; experiment: Cell permeation / entry into neurons; details: in vitro, ex vivo and in vivo
[9] = test system: interaction between CRMP-2 and Ct-dis of CaV2.2; experiment: In vitro binding; details: Ct-dis-GST, peptide 10 μM
Procedure, shortened: as §1

[10] = test system: neurons; details: not told
[11] = test system: hippocampal neurons; experiment: Depolarization-induced calcium influx, hippocampal neurons; type: cell-based; details: plasmid expression
[12] = test system: dorsal root ganglion (DRG) neurons; experiment: Depolarization-induced calcium influx, DRG neurons; type: cell-based; details: plasmid expression
[13] = test system: interaction between tubulin and CRMP-2; experiment: Co-immunoprecipitation with CRMP-2 antibody from spinal cord lysates, tubulin; type: binding
[14] = test system: distal C-terminus (Ct-dis) of CaV2.2; experiment: Surface plasmon resonance, immobilized Ct-dis; type: binding; details: 1/3/5 μM; dissociation monitored for 4 min
Procedure, shortened: as §2

Formalin
Change in paw thickness [1]: 4 fold

Nc1ccn([C@H]2CC[C@@H](CO)O2)c(=O)n1 [ddC, 2',3'-dideoxycytidine]
PWT after ddC [2]: exhibited a decrease in PWT

COc1cc(CNC(=O)CCCC/C=C/C(C)C)ccc1O [Capsaicin, capsaicin]
Meningeal blood flow response to capsaicin alone ([3]; nasally administered capsaicin, 100 nM): rapid and robust increase in meningeal blood flow

CBD3 (ARSRLAELRGVPRGL)
Ability of L1 to pull down CRMP-2 [4]: dramatic reduction in ability of L1 or Ct-dis proteins to pull down CRMP-2 | K+-evoked Ca2+ influx, channel selectivity [5]: reduced K^+-evoked Ca^2+ influx selectively through N-type Ca^2+ channels | Binding to immobilized L1 [6]: bound to immobilized L1 and Ct-dis proteins | CaV2.2 localisation on co-expression [7]: almost complete retention of the channel in cytoplasmic aggregates | Passage into cells, time [8]: conjugation of CBD3 to HIV-1 TAT facilitated its passage into cells in vitro, ex vivo and in vivo within minutes | Ability of Ct-dis to pull down CRMP-2 [9]: dramatic reduction in ability of L1 or Ct-dis proteins to pull down CRMP-2 | Cell permeability / entry into neurons [10]: not cell permeant | Depolarization-induced calcium influx [11]: reduced depolarization-induced calcium influx | Depolarization-induced calcium influx [12]: reduced depolarization-induced calcium influx | Effect on interaction between tubulin and CRMP-2 [13]: did not affect the interaction between tubulin and CRMP-2 | Binding to immobilized Ct-dis [14]: bound to immobilized L1 and Ct-dis proteins

CGRP8-37: CGRP antagonist (VTHRLAGLLSRSGGVVKNNFVPTNVGSKAF; ends and bridges not checked; UniProt P06881 90-119, looked up, fragment)
Dependence of capsaicin-induced blood flow changes on CGRP ([3]; prior dural administration of CGRP antagonist): could be blocked by prior dural administration of the CGRP antagonist, CGRP8-37
